Assay results gathered from unrelated publications.
Protocols differ between the studies behind these lines.
TYK2 JH2: Non-receptor tyrosine-protein kinase TYK2, JH2 (TYK2, Homo sapiens, UniProt P29597)
TYK2: Non-receptor tyrosine-protein kinase TYK2 (TYK2, Homo sapiens, UniProt P29597)

Structure (SMILES)	target	read-out	action	technique	concentration	measurement	result
Cc1nn(C)cc1-c1nc2c(N3CCN(Cc4ccc(Cl)cc4)CC3)c(Cl)cnc2[nH]1	TYK2 JH2	binding		competition with immobilised ligand	1 µM	remaining binding	100%
Cn1cc(-c2cc(F)cc(N3CCn4c(cc5c4CCCC5)C3=O)c2CO)cc(Nc2ccc(N3CCN(C4COC4)CC3)cn2)c1=O	TYK2	enzyme activity	inhibitor		0.1 µM	inhibition	1%
O=c1[nH]c2ccccc2n1C1CCN(Cc2ccc(-c3[nH]c4cc5ncnc5cc4nc3-c3ccccc3)cc2)CC1	TYK2	cell-free assay			0.5 µM	remaining signal	101%
Cn1cc(-c2cccc(N3CCc4c(sc5c4CC(C)(C)C5)C3=O)c2CO)cc(Nc2ccncn2)c1=O	TYK2	enzyme activity	inhibitor		1 µM	inhibition	3%
Cn1cncc1[C@@](O)(COc1ccc(C#N)cc1-c1ccc(OC(F)(F)F)cc1)c1ccc(C#N)cc1	TYK2 JH2	cell-free assay		competition with immobilised ligand	1 µM	remaining binding	100%
Nc1ncc(-c2nc(N3CCOCC3)nc(N3CCOCC3)n2)c(C(F)F)n1	TYK2 JH2	binding		competition with immobilised ligand	10 µM	remaining binding	15%
COc1ncccc1-c1cnn2ccc(N3CCN(C(=O)OC(C)C)CC3)nc12	TYK2	binding		competition with immobilised ligand	1 µM	remaining binding	76%
N#CC1(c2ccccn2)CCN(Cc2cc(C(=O)O)c(=O)n3ccccc23)CC1	TYK2 JH2	cell-free assay		competition with immobilised ligand	1 µM	remaining binding	93%
CC(C)(C)c1cc(C=C(C#N)C#N)cc(Br)c1O	TYK2	enzyme activity	inhibitor		0.5 µM	remaining activity	61.3%
